These results are taken from ChEMBL document CHEMBL4118021, “Studies of TAK1-centered polypharmacology with novel covalent TAK1 inhibitors” (Bioorg Med Chem, 2017).

For assay [1], the target named is T1, Dual specificity protein kinase TTK (Homo sapiens) (UniProt P33981).
T1 sequence (whole entry): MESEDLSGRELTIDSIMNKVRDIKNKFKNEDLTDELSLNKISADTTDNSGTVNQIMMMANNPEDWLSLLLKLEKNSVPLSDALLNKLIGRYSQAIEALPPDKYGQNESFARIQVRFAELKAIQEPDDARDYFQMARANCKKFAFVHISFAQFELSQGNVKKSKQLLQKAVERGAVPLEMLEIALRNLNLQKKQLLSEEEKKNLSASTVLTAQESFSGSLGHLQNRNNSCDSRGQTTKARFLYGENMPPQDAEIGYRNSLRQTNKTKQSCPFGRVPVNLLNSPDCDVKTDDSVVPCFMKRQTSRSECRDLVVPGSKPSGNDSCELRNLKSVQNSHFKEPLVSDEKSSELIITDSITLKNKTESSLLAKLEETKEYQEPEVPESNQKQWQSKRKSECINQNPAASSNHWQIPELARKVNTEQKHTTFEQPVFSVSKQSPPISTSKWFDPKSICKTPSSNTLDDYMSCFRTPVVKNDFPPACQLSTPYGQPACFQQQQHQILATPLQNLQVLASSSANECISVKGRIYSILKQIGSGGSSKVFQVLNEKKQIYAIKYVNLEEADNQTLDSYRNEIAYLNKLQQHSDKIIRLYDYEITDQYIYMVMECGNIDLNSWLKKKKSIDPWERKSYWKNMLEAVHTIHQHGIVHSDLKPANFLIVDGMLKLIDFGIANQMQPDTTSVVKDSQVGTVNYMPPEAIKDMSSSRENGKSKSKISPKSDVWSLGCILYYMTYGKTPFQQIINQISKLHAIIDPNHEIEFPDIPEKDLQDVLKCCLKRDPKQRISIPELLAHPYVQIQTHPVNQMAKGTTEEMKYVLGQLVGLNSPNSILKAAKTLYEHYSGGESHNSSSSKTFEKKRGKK
Kind of assay: Inhibition of TTK in human SKCO1 cells at 1 uM after 4 hrs using biotin labeled NMLEAVHTIHQHGIVHSDLKPANFLIDGMLK probe by mass-spectrometric analysis relative to control. It counts as cell-based. The essentials:
(§1)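 Live SK-CO-1 cells exposed to compound at 1 μM or DMSO for 4 h (KiNativ). Lysates then labeled with lysine-reactive ATP/ADP-biotin probe, and probe-labeled kinase peptides quantified by mass spectrometry. Percent inhibition of probe-dependent recovery calculated relative to DMSO-treated cells.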

The target of assay [2] is Cyclin-dependent kinase 11B (Homo sapiens) (UniProt P21127). Description: Inhibition of PITSLRE in human SKCO1 cells at 1 uM after 4 hrs using biotin labeled DLKTSNLLLSHAGILK probe by mass-spectrometric analysis relative to control. The assay is classed as cell-based. In outline: as §1
Cyclin-dependent kinase 11B (Homo sapiens), sequence (P21127 whole entry): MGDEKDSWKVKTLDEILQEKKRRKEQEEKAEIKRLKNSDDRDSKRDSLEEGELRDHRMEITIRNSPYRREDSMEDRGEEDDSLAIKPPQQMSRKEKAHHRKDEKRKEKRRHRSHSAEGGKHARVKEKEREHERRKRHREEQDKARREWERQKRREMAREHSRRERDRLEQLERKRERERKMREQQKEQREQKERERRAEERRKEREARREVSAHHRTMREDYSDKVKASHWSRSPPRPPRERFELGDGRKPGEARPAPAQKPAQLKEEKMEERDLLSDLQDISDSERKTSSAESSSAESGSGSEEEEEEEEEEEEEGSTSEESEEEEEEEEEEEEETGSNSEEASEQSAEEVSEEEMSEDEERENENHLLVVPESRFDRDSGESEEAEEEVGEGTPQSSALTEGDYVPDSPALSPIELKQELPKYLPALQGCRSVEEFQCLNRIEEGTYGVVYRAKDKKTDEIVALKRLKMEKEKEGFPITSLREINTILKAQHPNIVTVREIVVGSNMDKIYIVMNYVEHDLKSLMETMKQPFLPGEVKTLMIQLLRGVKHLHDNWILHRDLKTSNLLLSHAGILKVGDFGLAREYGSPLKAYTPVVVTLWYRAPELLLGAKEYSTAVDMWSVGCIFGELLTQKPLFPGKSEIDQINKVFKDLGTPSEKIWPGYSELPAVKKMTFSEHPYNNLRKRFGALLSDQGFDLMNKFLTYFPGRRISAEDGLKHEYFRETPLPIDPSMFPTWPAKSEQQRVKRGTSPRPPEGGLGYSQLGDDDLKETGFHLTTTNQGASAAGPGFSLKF
In assay [3] the target is T2, Mitogen-activated protein kinase kinase kinase 7 (Homo sapiens) (UniProt O43318).
T2 sequence (whole entry): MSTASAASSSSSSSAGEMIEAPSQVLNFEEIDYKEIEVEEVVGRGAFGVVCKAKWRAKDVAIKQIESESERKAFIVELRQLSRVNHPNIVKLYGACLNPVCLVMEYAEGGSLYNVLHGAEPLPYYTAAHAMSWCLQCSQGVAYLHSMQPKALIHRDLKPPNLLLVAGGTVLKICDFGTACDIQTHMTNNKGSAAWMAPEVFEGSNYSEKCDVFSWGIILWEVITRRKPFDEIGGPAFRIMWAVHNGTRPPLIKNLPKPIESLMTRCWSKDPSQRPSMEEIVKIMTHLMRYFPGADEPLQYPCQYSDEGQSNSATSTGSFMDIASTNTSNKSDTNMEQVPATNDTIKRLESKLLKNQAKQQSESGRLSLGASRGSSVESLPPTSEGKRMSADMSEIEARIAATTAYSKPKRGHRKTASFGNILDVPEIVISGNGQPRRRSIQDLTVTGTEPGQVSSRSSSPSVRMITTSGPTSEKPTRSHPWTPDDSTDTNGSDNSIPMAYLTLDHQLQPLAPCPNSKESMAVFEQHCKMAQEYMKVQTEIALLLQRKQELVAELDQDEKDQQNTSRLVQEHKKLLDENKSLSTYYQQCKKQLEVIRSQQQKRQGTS
The settings on record: 1 uM.

Assay [4] concerns the target T3, Serine/threonine-protein kinase Chk1 (Homo sapiens) (UniProt O14757).
T3 sequence (whole entry): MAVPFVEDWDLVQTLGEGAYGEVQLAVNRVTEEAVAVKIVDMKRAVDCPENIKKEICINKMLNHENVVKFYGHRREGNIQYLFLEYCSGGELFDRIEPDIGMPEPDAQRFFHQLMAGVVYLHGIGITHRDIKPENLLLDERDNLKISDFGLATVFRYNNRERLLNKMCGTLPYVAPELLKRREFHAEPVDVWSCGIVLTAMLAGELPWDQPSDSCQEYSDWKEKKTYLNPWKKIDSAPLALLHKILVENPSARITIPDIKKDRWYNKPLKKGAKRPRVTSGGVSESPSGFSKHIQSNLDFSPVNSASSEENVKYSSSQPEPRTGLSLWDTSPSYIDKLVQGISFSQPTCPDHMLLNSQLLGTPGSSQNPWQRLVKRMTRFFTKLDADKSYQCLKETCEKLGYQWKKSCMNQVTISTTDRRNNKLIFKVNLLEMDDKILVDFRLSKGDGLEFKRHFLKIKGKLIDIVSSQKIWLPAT
Kind of assay: Inhibition of CHK1 in human SKCO1 cells at 1 uM after 4 hrs using biotin labeled DIKPENLLLDER probe by mass-spectrometric analysis relative to control. It counts as cell-based.

In assay [5] the target is Serine/threonine-protein kinase MARK2 (Homo sapiens) (UniProt Q7KZI7). Kind of assay: Inhibition of MARK2 in human SKCO1 cells at 1 uM after 4 hrs using biotin labeled EVAVKIIDKTQLNSSSLQK probe by mass-spectrometric analysis relative to control. The assay is classed as cell-based.
Serine/threonine-protein kinase MARK2 (Homo sapiens), sequence (Q7KZI7 whole entry): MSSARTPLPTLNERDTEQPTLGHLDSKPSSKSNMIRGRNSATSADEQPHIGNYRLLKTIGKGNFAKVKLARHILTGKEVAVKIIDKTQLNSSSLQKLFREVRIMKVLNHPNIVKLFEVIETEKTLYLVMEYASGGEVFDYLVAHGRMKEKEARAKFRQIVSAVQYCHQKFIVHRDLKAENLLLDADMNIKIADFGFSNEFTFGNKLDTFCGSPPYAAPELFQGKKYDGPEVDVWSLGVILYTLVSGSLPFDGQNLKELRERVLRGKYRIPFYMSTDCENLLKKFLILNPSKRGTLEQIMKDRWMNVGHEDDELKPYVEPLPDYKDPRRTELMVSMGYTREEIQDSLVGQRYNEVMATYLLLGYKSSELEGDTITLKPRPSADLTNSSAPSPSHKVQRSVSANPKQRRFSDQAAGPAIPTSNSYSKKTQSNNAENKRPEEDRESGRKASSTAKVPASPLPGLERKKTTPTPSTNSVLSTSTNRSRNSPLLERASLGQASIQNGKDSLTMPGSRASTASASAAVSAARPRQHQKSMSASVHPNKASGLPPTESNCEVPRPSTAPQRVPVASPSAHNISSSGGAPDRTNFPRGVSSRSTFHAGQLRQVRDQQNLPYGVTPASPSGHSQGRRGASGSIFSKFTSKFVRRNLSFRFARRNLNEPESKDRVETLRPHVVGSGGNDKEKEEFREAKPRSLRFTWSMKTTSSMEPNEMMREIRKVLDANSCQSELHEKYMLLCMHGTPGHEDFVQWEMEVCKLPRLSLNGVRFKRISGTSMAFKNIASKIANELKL
The target in assay [6] is T4, STE20-related kinase adapter protein beta (Homo sapiens) (UniProt Q9C0K7).
T4 sequence (whole entry): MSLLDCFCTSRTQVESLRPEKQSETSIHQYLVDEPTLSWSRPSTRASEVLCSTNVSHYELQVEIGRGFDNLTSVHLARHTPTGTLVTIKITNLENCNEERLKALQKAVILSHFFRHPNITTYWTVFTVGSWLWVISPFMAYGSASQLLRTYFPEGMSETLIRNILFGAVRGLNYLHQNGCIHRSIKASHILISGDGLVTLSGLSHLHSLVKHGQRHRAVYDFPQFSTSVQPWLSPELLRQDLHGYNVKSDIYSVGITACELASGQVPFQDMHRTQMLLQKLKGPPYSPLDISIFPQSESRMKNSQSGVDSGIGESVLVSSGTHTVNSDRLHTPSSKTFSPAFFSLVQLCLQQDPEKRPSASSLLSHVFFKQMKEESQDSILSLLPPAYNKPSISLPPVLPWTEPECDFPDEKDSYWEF
Kind of assay: Inhibition of STLK6 in human SKCO1 cells at 1 uM after 4 hrs using biotin labeled SIKASHILISGDGLVTLSGLSHLHSLV probe by mass-spectrometric analysis relative to control. The assay is classed as cell-based. In outline: as §1

Assay [7] deals with Cyclin-dependent kinase 16 (Homo sapiens) (UniProt Q00536). Description: Inhibition of PCTAIRE1 in human SKCO1 cells at 1 uM after 4 hrs using biotin labeled DLKPQNLLINER probe by mass-spectrometric analysis relative to control. The assay is classed as cell-based. In outline: as §1
Cyclin-dependent kinase 16 (Homo sapiens), sequence (Q00536 whole entry): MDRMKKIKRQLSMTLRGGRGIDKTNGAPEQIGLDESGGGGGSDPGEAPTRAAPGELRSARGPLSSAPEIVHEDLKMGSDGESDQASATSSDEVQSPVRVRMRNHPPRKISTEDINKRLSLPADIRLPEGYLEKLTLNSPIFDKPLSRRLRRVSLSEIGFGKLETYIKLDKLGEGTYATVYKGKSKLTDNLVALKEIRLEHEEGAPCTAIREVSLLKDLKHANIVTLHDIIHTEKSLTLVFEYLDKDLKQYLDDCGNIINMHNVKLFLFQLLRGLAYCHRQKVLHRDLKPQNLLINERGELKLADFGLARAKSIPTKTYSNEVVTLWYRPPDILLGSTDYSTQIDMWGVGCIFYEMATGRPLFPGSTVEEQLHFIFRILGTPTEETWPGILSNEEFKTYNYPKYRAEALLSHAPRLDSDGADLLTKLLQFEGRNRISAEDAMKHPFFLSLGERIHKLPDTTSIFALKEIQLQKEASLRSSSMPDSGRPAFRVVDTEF

Structures are written as SMILES.

`C=CC(=O)Nc1ccccc1Oc1nc(Nc2cnn(CCOC)c2)ncc1Cl`: the inhibition in assay [1] is 25.4%; in assay [2] it was -0.8%; in assay [3], 31.2%; in assay [4], 48.8%; in assay [5], 6.3%; in assay [6] it was 34.4%. The inhibition in assay [7] was -5.9%.
For `COc1cc(O)c2c(c1)/C=C/C[C@H](O)[C@H](O)C(=O)/C=C\C[C@H](C)OC2=O`, the inhibition in assay [1] is 32.5%; in assay [2] it was -1.4%; in assay [3], 90%; in assay [4] it was 40.2%; in assay [5] it was -8.1%; in assay [6] it was 24.9%. Moreover, the inhibition in assay [7] was -6.3%.
`C=CC(=O)Nc1ccccc1Nc1nc(Nc2ccc(N3CCN(C)CC3)cc2)ncc1Cl`: the inhibition is 40.6% in assay [1]; -5.5% in assay [2]; 90.3% in assay [3]; 53.8% in assay [4]; 2.5% in assay [5]; 27.1% in assay [6]. Besides, the inhibition in assay [7] is -3.2%.
